Assay results taken from ChEMBL document CHEMBL1127500, “Structure-activity studies of benzimidazole-based DNA-cleaving agents. Comparison of benzimidazole, pyrrolobenzimidazole, and tetrahydropyridobenzimidazole analogues” (1994).

What was measured:
Assay type in all cases: functional
NCI-H460 = assay: Antitumor activity against NCI-11460 cell line; settings: Homo sapiens, read-out: Log LC50 (the source's name) (converted)
How it was run: (§1)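 Drugs were screened against a panel of up to 60 human cancer cell lines. The end-point was LC50, the drug concentration lethal to 50% of the cancer cells. Values were expressed as log LC50 and plotted as mean graphs centred on the log of the panel-mean LC50. Bars to the right mark lines with lower log LC50 than the mean.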

SW-620 = assay: Antitumor activity against SW-620 cell line; settings: Homo sapiens
How it was run: (§2)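 Screened against a panel of up to 60 human cancer cell lines. Read-out is LC50, the drug concentration lethal to 50% of the cells, expressed as log LC50. The mean log LC50 across the screened lines is the centre line of the mean graph. Each line's deviation from that mean is shown as a bar.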

NCI-H522 = assay: Antitumor activity against NCI-H522 cell line; settings: Homo sapiens; how it was run: as §1
COLO 205 = assay: Antitumor activity against COLO 205 cell line; settings: Homo sapiens, read-out: Log LC50 (the source's name) (converted); how it was run: as §1
M19-MEL = assay: Antitumor activity against M 19-MEL cell line; settings: Homo sapiens; how it was run: as §1
EKVX = assay: Antitumor activity against EKVX cell line; settings: Homo sapiens; how it was run: as §1
UO-31 = assay: Antitumor activity against Renal cancer UO-31 cell line; settings: Homo sapiens; how it was run: as §1
Malme-3M = assay: Antitumor activity against MALME-3M cell line; settings: Homo sapiens; how it was run: as §1
NCI-H226 = assay: Antitumor activity against NCI-H226 cell line; settings: Homo sapiens; how it was run: as §1
SNB- = assay: Antitumor activity against SNB-71 cell line; settings: Homo sapiens, read-out: Log LC50 (the source's name) (converted); how it was run: as §2
K562 = assay: Antitumor activity against K-562 leukemia cell line; settings: Homo sapiens, read-out: Log LC50 (the source's name) (converted); how it was run: as §1
ACHN = assay: Antitumor activity against Renal cancer ACHN cell line; settings: Homo sapiens, read-out: Log LC50 (the source's name) (converted); how it was run: as §1
DMS-273 = assay: Antitumor activity against DMS 273 cell line; settings: Homo sapiens, read-out: Log LC50 (the source's name) (converted); how it was run: as §1
OVCAR-8 = assay: Antitumor activity against OVCAR-8 cell line; settings: Homo sapiens, read-out: Log LC50 (the source's name) (converted); how it was run: as §1
RXF 393 = assay: Antitumor activity against Renal cancer RXF-393 cell line; settings: Homo sapiens; how it was run: as §1
DLD-1 = assay: Antitumor activity against DLD-1 cell line; settings: Homo sapiens; how it was run: as §1
HCT-116 = assay: Antitumor activity against HCT116 cell line; settings: Homo sapiens, read-out: Log LC50 (the source's name) (converted); how it was run: as §1
A549 = assay: Antitumor activity against A549/ATCC cell line; settings: Homo sapiens; how it was run: as §1
IGROV-1 = assay: Antitumor activity against IGROVI cell line; settings: Homo sapiens; how it was run: as §1
A498 = assay: Antitumor activity against Renal cancer A498 cell line; settings: Homo sapiens, read-out: Log LC50 (the source's name) (converted); how it was run: as §1
SK-OV-3 = assay: Antitumor activity against SK-OV-3 cell line; settings: Homo sapiens, read-out: Log LC50 (the source's name) (converted); how it was run: as §2
U-251 = assay: Antitumor activity against U251 cell line; settings: Homo sapiens; how it was run: as §2
UACC-257 = assay: Antitumor activity against UACC-257 cell line; settings: Homo sapiens; how it was run: as §2
NCI-H322M = assay: Antitumor activity against NCI-H322M cell line; settings: Homo sapiens, read-out: Log LC50 (the source's name) (converted); how it was run: as §1
OVCAR-3 = assay: Antitumor activity against OVCAR-3 cell line; settings: Homo sapiens; how it was run: as §1
SK-MEL-2 = assay: Antitumor activity against SK-MEL-2 cell line; settings: Homo sapiens, read-out: Log LC50 (the source's name) (converted); how it was run: as §1
HT-29 = assay: Antitumor activity against HT 29 cell line; settings: Homo sapiens, read-out: Log LC50 (the source's name) (converted); how it was run: as §1
SK-MEL-28 = assay: Antitumor activity against SK-MEL-28 cell line; settings: Homo sapiens; how it was run: as §2
[1] = Mean log10 LC50 was determined; how it was run: as §2
SR = assay: Antitumor activity against SR leukemia cell line; settings: Homo sapiens, read-out: Log LC50 (the source's name) (converted); how it was run: as §2
RPMI-8226 = assay: Antitumor activity against RPMI-8226 leukemia cell line; settings: Homo sapiens, read-out: Log LC50 (the source's name) (converted); how it was run: as §1
KM12 = assay: Antitumor activity against KM 12 cell line; settings: Homo sapiens, read-out: Log LC50 (the source's name) (converted); how it was run: as §1
M14 = assay: Antitumor activity against M 14 cell line; settings: Homo sapiens; how it was run: as §1
HOP-92 = assay: Antitumor activity against HOP-92 cell line; settings: Homo sapiens, read-out: Log LC50 (the source's name) (converted); how it was run: as §1
SK-MEL-5 = assay: Antitumor activity against SK-MEL-5 cell line; settings: Homo sapiens; how it was run: as §2
SNB-75 = assay: Antitumor activity against SNB-75 cell line; settings: Homo sapiens; how it was run: as §2
OVCAR-4 = assay: Antitumor activity against OVCAR-4 cell line; settings: Homo sapiens; how it was run: as §1
LXFL 529 = assay: Antitumor activity against […] cell line; settings: Homo sapiens; how it was run: as §1
OVCAR-5 = assay: Antitumor activity against OVCAR-5 cell line; settings: Homo sapiens; how it was run: as §1
HOP-62 = assay: Antitumor activity against HOP-62 cell line; settings: Homo sapiens; how it was run: as §1
TK-10 = assay: Antitumor activity against Renal cancer TK-10 cell line; settings: Homo sapiens; how it was run: as §1
LOX IMVI [2] = assay: Antitumor activity against LOX IMVI cell line; settings: Homo sapiens; how it was run: as §1
SNB-19 = assay: Antitumor activity against SNB-19 cell line; settings: Homo sapiens; how it was run: as §2
DMS-114 = assay: Antitumor activity against DMS 114 cell line; settings: Homo sapiens; how it was run: as §1
CAKI-1 = assay: Antitumor activity against Renal cancer CAKI-1 cell line; settings: Homo sapiens, read-out: Log LC50 (the source's name) (converted); how it was run: as §1
KM-20L2 = assay: Antitumor activity against KM 20L2 cell line; settings: Homo sapiens; how it was run: as §1
786-0 = assay: Antitumor activity against Renal cancer 786-O cell line; settings: Homo sapiens; how it was run: as §1
NCI-H23 = assay: Antitumor activity against NCI-1123 cell line; settings: Homo sapiens, read-out: Log LC50 (the source's name) (converted); how it was run: as §1
SN12C = assay: Antitumor activity against Renal cancer SN 12C cell line; settings: Homo sapiens; how it was run: as §1
HCC 2998 = assay: Antitumor activity against HCC2998 cell line; settings: Homo sapiens, read-out: Log LC50 (the source's name) (converted); how it was run: as §1
CCRF-CEM = assay: Antitumor activity against CCRF-CEM leukemia cell line; settings: Homo sapiens, read-out: Log LC50 (the source's name) (converted); how it was run: as §1
MOLT-4 = assay: Antitumor activity against MOLT-4 leukemia cell line; settings: Homo sapiens; how it was run: as §1
HL-60 = assay: Antitumor activity against HL-60(TB) leukemia cell line; settings: Homo sapiens, read-out: Log LC50 (the source's name) (converted); how it was run: as §1
SF-539 = assay: Antitumor activity against SF-539 cell line; settings: Homo sapiens; how it was run: as §1
SF-268 = assay: Antitumor activity against SF-268 cell line; settings: Homo sapiens; how it was run: as §1
UACC-62 = assay: Antitumor activity against UACC-62 cell line; settings: Homo sapiens, read-out: Log LC50 (the source's name) (converted); how it was run: as §2
LOX IMVI [3] = assay: Antitumor activity against LOX IMV cell line; settings: Homo sapiens, read-out: Log LC50 (the source's name) (converted); how it was run: as §1

Molecule `CC(=O)OC1CCCn2c1nc1c2C(=O)C(C)=C(N2CC2)C1=O` (stereo not given) has a CC50 (NCI-H460) of 0.676 µM, an LC50 (SW-620) of 53.7 µM and an LC50 (NCI-H522) of 3.72 µM. For the same molecule, the CC50 (COLO 205) was 18.2 µM, the LC50 (M19-MEL) was 35.5 µM and the LC50 (EKVX) was 3.98 µM. The LC50 (concentration lethal to 50% of cancer cells) (UO-31) was 20 µM, the LC50 (Malme-3M) was 2.34 µM and the LC50 (NCI-H226) was 3.98 µM. The CC50 (SNB-) was 33.1 µM, the CC50 (K562) was over 100 µM and the CC50 (ACHN) was 25.7 µM. For the same molecule, the CC50 (DMS-273) was 5.37 µM, the CC50 (OVCAR-8) was 5.62 µM and the LC50 (RXF 393) was 4.68 µM. It also gave an LC50 (DLD-1) of 87.1 µM, a CC50 (HCT-116) of 17.8 µM and an LC50 (A549) of 32.4 µM. It also gave an LC50 (IGROV-1) of 30.9 µM, a CC50 (A498) of 1.29 µM and a CC50 (SK-OV-3) of 7.08 µM. For the same molecule, the LC50 (U-251) was 3.39 µM, the LC50 (UACC-257) was 3.8 µM and the CC50 (NCI-H322M) was 26.9 µM. The LC50 (OVCAR-3) was 6.31 µM, the CC50 (SK-MEL-2) was 3.8 µM and the CC50 (HT-29) was 1.82 µM. The LC50 (SK-MEL-28) was 6.03 µM, the Mean log LC50 [1] was -5.04 and the CC50 (SR) was over 100 µM. It also gave a CC50 (RPMI-8226) of over 100 µM, a CC50 (KM12) of 5.25 µM and an LC50 (M14) of 0.794 µM. The CC50 (HOP-92) was over 100 µM, the LC50 (SK-MEL-5) was 0.661 µM and the LC50 (SNB-75) was 4.57 µM. The LC50 (OVCAR-4) was 5.89 µM, the LC50 (LXFL 529) was 4.9 µM and the LC50 (OVCAR-5) was 4.9 µM. For the same molecule, the LC50 (HOP-62) was 1.82 µM, the LC50 (TK-10) was 25.1 µM and the LC50 (LOX IMVI [2]) was 5.37 µM. It also gave an LC50 (SNB-19) of 5.89 µM, an LC50 (DMS-114) of 7.76 µM and a CC50 (CAKI-1) of 3.31 µM. For the same molecule, the LC50 (concentration lethal to 50% of cells) (KM-20L2) was 4.68 µM, the LC50 (786-0) was 43.7 µM and the CC50 (NCI-H23) was 3.98 µM. For the same molecule, the LC50 (SN12C) was 4.17 µM, the CC50 (HCC 2998) was 3.09 µM and the CC50 (CCRF-CEM) was over 100 µM. The LC50 (MOLT-4) was over 100 µM, the CC50 (HL-60) was over 100 µM and the LC50 (concentration lethal to 50% of cells) (SF-539) was 14.1 µM. For the same molecule, the LC50 (SF-268) was 0.692 µM and the CC50 (UACC-62) was 4.9 µM.

Molecule `CC(=O)OC1CCn2c1nc1c2C(=O)C(C)=C(N2CC2)C1=O` (stereo not given) has an LC50 (Malme-3M) of 0.055 µM, a Mean log LC50 [1] of -6.61 and an LC50 (SK-MEL-5) of under 0.01 µM. It also gave a CC50 (LOX IMVI [3]) of under 0.01 µM.
